# From ChEMBL document CHEMBL5058577, “EUbOPEN Chemogenomics Library 2 (Multiplex)” (2022)
# System: Fibroblast
# Assay: Multiplex assay against human fibroblast
# Type: toxicity, cell-based
# Method in brief: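 At seeding, live cells were stained with Hoechst33342, BioTracker Green Microtubule Cytoskeleton Dye, MitoTracker Red and Annexin V Alexa Fluor 680. After compound addition they were imaged on a CQ1 microscope at 37°C and 5% CO2, and CellPathfinder machine-learning gating sorted them into Hoechst high-intensity objects or normal cells, with normal cells further split into healthy, pyknosed or fragmented nuclei and pyknosed cells into mitotic or apoptotic. Tubulin, mitochondrial-mass and membrane-permeability phenotypes are given as per cents of cells with healthy nuclei.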
# [1] = 12 h, 1 µM, compound concentration 1 uM, replicate 1
# [2] = 12 h, 1 µM, compound concentration 1 uM, replicate 2
# [3] = 12 h, 10 µM, compound concentration 10 uM, replicate 1
# [4] = 12 h, 10 µM, compound concentration 10 uM, replicate 2
# [5] = 24 h, 1 µM, compound concentration 1 uM, replicate 1
# [6] = 24 h, 1 µM, compound concentration 1 uM, replicate 2
# [7] = 24 h, 10 µM, compound concentration 10 uM, replicate 1
# [8] = 24 h, 10 µM, compound concentration 10 uM, replicate 2
# [9] = 48 h, 1 µM, compound concentration 1 uM, replicate 1
# [10] = 48 h, 1 µM, compound concentration 1 uM, replicate 2
# [11] = 48 h, 10 µM, compound concentration 10 uM, replicate 1
# [12] = 48 h, 10 µM, compound concentration 10 uM, replicate 2
structure (smiles),measurement,setting,value
CSCC[C@H](NC=O)C(=O)N[C@@H](CC(C)C)C(=O)N[C@@H](Cc1ccccc1)C(=O)O,Population Fragmented Nuclei (%),[1],18%
same,Population Healthy Nuclei (%),[1],69%
same,Population Mitochondria Different-Phenotype (%),[1],3%
same,Population Tubulin-Different-Phenotype (%),[1],26%
same,Total Cell Count,[1],182
same,Population Fragmented Nuclei (%),[2],29%
same,Population Healthy Nuclei (%),[2],51%
same,Population Mitochondria Different-Phenotype (%),[2],4%
same,Population Tubulin-Different-Phenotype (%),[2],39%
same,Total Cell Count,[2],175
same,Population Mitochondria Different-Phenotype (%),[3],5%
same,Population Tubulin-Different-Phenotype (%),[3],24%
same,Total Cell Count,[3],112
same,Population Fragmented Nuclei (%),[4],27%
same,Population Healthy Nuclei (%),[4],39%
same,Population Hoechst High Intensity Objects (%),[4],38%
same,Population Membrane Permeable-Phenotype (%),[4],9%
same,Population Mitochondria Different-Phenotype (%),[4],3%
same,Population Normal (%),[4],61%
same,Population Tubulin-Different-Phenotype (%),[4],35%
same,Total Cell Count,[4],315
same,Population Healthy Nuclei (%),[5],73%
same,Population Mitochondria Different-Phenotype (%),[5],4%
same,Population Tubulin-Different-Phenotype (%),[5],18%
same,Total Cell Count,[5],173
same,Population Fragmented Nuclei (%),[6],35%
same,Population Healthy Nuclei (%),[6],46%
same,Population Hoechst High Intensity Objects (%),[6],7%
same,Population Mitochondria Different-Phenotype (%),[6],9%
same,Population Normal (%),[6],92%
same,Population Tubulin-Different-Phenotype (%),[6],43%
same,Total Cell Count,[6],179
same,Population Fragmented Nuclei (%),[7],19%
same,Population Membrane Permeable-Phenotype (%),[7],3%
same,Population Mitochondria Different-Phenotype (%),[7],7%
same,Population Tubulin-Different-Phenotype (%),[7],25%
same,Total Cell Count,[7],107
same,Population Healthy Nuclei (%),[8],38%
same,Population Hoechst High Intensity Objects (%),[8],32%
same,Population Mitochondria Different-Phenotype (%),[8],10%
same,Population Normal (%),[8],67%
same,Population Tubulin-Different-Phenotype (%),[8],47%
same,Total Cell Count,[8],230
same,Population Fragmented Nuclei (%),[9],16%
same,Population Healthy Nuclei (%),[9],69%
same,Population Mitochondria Different-Phenotype (%),[9],1%
same,Population Tubulin-Different-Phenotype (%),[9],21%
same,Total Cell Count,[9],184
same,Population Fragmented Nuclei (%),[10],36%
same,Population Healthy Nuclei (%),[10],47%
same,Population Mitochondria Different-Phenotype (%),[10],8%
same,Population Tubulin-Different-Phenotype (%),[10],54%
same,Total Cell Count,[10],174
same,Population Fragmented Nuclei (%),[11],18%
same,Population Mitochondria Different-Phenotype (%),[11],4%
same,Population Tubulin-Different-Phenotype (%),[11],24%
same,Total Cell Count,[11],110
same,Population Healthy Nuclei (%),[12],44%
same,Population Hoechst High Intensity Objects (%),[12],29%
same,Population Membrane Permeable-Phenotype (%),[12],4%
same,Population Mitochondria Different-Phenotype (%),[12],1%
same,Population Normal (%),[12],70%
same,Population Tubulin-Different-Phenotype (%),[12],47%
same,Total Cell Count,[12],231
O=C1COc2nccc(-c3ccccc3F)c2CN1Cc1cc(C(F)(F)F)cc(C(F)(F)F)c1,Population Apoptotic (%),[1],38%
same,Population Fragmented Nuclei (%),[1],12%
same,Population Healthy Nuclei (%),[1],74%
same,Population Hoechst High Intensity Objects (%),[1],2%
same,Population Membrane Permeable-Phenotype (%),[1],1%
same,Population Mitochondria Different-Phenotype (%),[1],7%
same,Population Mitotic Cells (%),[1],61%
same,Population Normal (%),[1],97%
same,Population Pyknosed Nuclei (%),[1],13%
same,Population Tubulin-Different-Phenotype (%),[1],27%
same,Total Cell Count,[1],195
same,Population Apoptotic (%),[2],29%
same,Population Fragmented Nuclei (%),[2],17%
same,Population Healthy Nuclei (%),[2],62%
same,Population Hoechst High Intensity Objects (%),[2],0%
same,Population Mitochondria Different-Phenotype (%),[2],5%
same,Population Mitotic Cells (%),[2],70%
same,Population Normal (%),[2],99%
same,Population Pyknosed Nuclei (%),[2],20%
same,Population Tubulin-Different-Phenotype (%),[2],32%
same,Total Cell Count,[2],135
same,Population Apoptotic (%),[3],54%
same,Population Fragmented Nuclei (%),[3],15%
same,Population Healthy Nuclei (%),[3],69%
same,Population Hoechst High Intensity Objects (%),[3],5%
same,Population Membrane Permeable-Phenotype (%),[3],0%
same,Population Mitochondria Different-Phenotype (%),[3],10%
same,Population Mitotic Cells (%),[3],45%
same,Population Normal (%),[3],94%
same,Population Pyknosed Nuclei (%),[3],14%
same,Population Tubulin-Different-Phenotype (%),[3],66%
same,Total Cell Count,[3],161
same,Population Apoptotic (%),[4],37%
same,Population Fragmented Nuclei (%),[4],24%
same,Population Healthy Nuclei (%),[4],51%
same,Population Hoechst High Intensity Objects (%),[4],8%
same,Population Membrane Permeable-Phenotype (%),[4],4%
same,Population Mitochondria Different-Phenotype (%),[4],12%
same,Population Mitotic Cells (%),[4],62%
same,Population Normal (%),[4],91%
same,Population Pyknosed Nuclei (%),[4],23%
same,Population Tubulin-Different-Phenotype (%),[4],50%
same,Total Cell Count,[4],132
same,Population Apoptotic (%),[5],53%
same,Population Fragmented Nuclei (%),[5],11%
same,Population Healthy Nuclei (%),[5],74%
same,Population Hoechst High Intensity Objects (%),[5],3%
same,Population Membrane Permeable-Phenotype (%),[5],0%
same,Population Mitochondria Different-Phenotype (%),[5],6%
same,Population Mitotic Cells (%),[5],46%
same,Population Normal (%),[5],96%
same,Population Pyknosed Nuclei (%),[5],14%
same,Population Tubulin-Different-Phenotype (%),[5],23%
same,Total Cell Count,[5],203
same,Population Apoptotic (%),[6],34%
same,Population Fragmented Nuclei (%),[6],20%
same,Population Healthy Nuclei (%),[6],58%
same,Population Hoechst High Intensity Objects (%),[6],2%
same,Population Membrane Permeable-Phenotype (%),[6],2%
same,Population Mitochondria Different-Phenotype (%),[6],3%
same,Population Mitotic Cells (%),[6],65%
same,Population Normal (%),[6],97%
same,Population Pyknosed Nuclei (%),[6],20%
same,Population Tubulin-Different-Phenotype (%),[6],39%
same,Total Cell Count,[6],142
same,Population Apoptotic (%),[7],66%
same,Population Fragmented Nuclei (%),[7],18%
same,Population Healthy Nuclei (%),[7],71%
same,Population Hoechst High Intensity Objects (%),[7],3%
same,Population Membrane Permeable-Phenotype (%),[7],0%
same,Population Mitochondria Different-Phenotype (%),[7],11%
same,Population Mitotic Cells (%),[7],33%
same,Population Normal (%),[7],96%
same,Population Pyknosed Nuclei (%),[7],9%
same,Population Tubulin-Different-Phenotype (%),[7],57%
same,Total Cell Count,[7],162
same,Population Apoptotic (%),[8],55%
same,Population Fragmented Nuclei (%),[8],26%
same,Population Healthy Nuclei (%),[8],56%
same,Population Hoechst High Intensity Objects (%),[8],6%
same,Population Membrane Permeable-Phenotype (%),[8],7%
same,Population Mitochondria Different-Phenotype (%),[8],5%
same,Population Mitotic Cells (%),[8],45%
same,Population Normal (%),[8],93%
same,Population Pyknosed Nuclei (%),[8],16%
same,Population Tubulin-Different-Phenotype (%),[8],61%
same,Total Cell Count,[8],129
same,Population Apoptotic (%),[9],75%
same,Population Fragmented Nuclei (%),[9],16%
same,Population Healthy Nuclei (%),[9],75%
same,Population Hoechst High Intensity Objects (%),[9],5%
same,Population Membrane Permeable-Phenotype (%),[9],0%
same,Population Mitochondria Different-Phenotype (%),[9],4%
same,Population Mitotic Cells (%),[9],25%
same,Population Normal (%),[9],94%
same,Population Pyknosed Nuclei (%),[9],8%
same,Population Tubulin-Different-Phenotype (%),[9],28%
same,Total Cell Count,[9],210
same,Population Apoptotic (%),[10],31%
same,Population Fragmented Nuclei (%),[10],29%
same,Population Healthy Nuclei (%),[10],55%
same,Population Hoechst High Intensity Objects (%),[10],6%
same,Population Membrane Permeable-Phenotype (%),[10],1%
same,Population Mitochondria Different-Phenotype (%),[10],1%
same,Population Mitotic Cells (%),[10],68%
same,Population Normal (%),[10],93%
same,Population Pyknosed Nuclei (%),[10],14%
same,Population Tubulin-Different-Phenotype (%),[10],25%
same,Total Cell Count,[10],143
same,Population Apoptotic (%),[11],72%
same,Population Fragmented Nuclei (%),[11],20%
same,Population Healthy Nuclei (%),[11],72%
same,Population Hoechst High Intensity Objects (%),[11],2%
same,Population Membrane Permeable-Phenotype (%),[11],0%
same,Population Mitochondria Different-Phenotype (%),[11],14%
same,Population Mitotic Cells (%),[11],27%
same,Population Normal (%),[11],97%
same,Population Pyknosed Nuclei (%),[11],6%
same,Population Tubulin-Different-Phenotype (%),[11],62%
same,Total Cell Count,[11],172
same,Population Apoptotic (%),[12],60%
same,Population Fragmented Nuclei (%),[12],39%
same,Population Healthy Nuclei (%),[12],49%
same,Population Hoechst High Intensity Objects (%),[12],5%
same,Population Membrane Permeable-Phenotype (%),[12],1%
same,Population Mitochondria Different-Phenotype (%),[12],8%
same,Population Mitotic Cells (%),[12],40%
same,Population Normal (%),[12],94%
same,Population Pyknosed Nuclei (%),[12],11%
same,Population Tubulin-Different-Phenotype (%),[12],47%
same,Total Cell Count,[12],144
